In ChEMBL document CHEMBL2346613, “Synthesis of indazole based diarylurea derivatives and their antiproliferative activity against tumor cell lines” (Bioorg Med Chem Lett, 2013):

What was measured:
LoVo = assay: Cytotoxicity against human LoVo cells after 72 hrs by MTT assay; format: functional, cell-based
Procedure, shortened: (§1)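 Cells were kept in RPMI-1640 or DMEM with 10% heat-inactivated FBS, penicillin–streptomycin, 2 mM glutamine and 10 mM HEPES at 37 °C, 5% CO2. They were trypsinized, seeded at 3 × 10³ per well and allowed 24 h before exposure to a range of concentrations for 72 h. MTT (5 mg/mL stock) was added for 4 h, absorbance read at 570 nm, and IC50 calculated.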

HT-29 = assay: Cytotoxicity against human HT-29 cells after 72 hrs by MTT assay; format: functional, cell-based; conditions: HT-29, 72 h; procedure, shortened: as §1
MDA-MB-231 = assay: Cytotoxicity against human MDA-MB-231 cells after 72 hrs by MTT assay; format: functional, cell-based; conditions: MDA-MB-231, 72 h; procedure, shortened: as §1
OS-RC-2 = assay: Cytotoxicity against human OS-RC2 cells after 72 hrs by MTT assay; format: functional, cell-based; conditions: OS-RC-2, 72 h; procedure, shortened: as §1
NCI-H460 = assay: Cytotoxicity against human NCI-H460 cells after 72 hrs by MTT assay; format: functional, cell-based; conditions: NCI-H460, 72 h; procedure, shortened: as §1
A549 = assay: Cytotoxicity against human A549 cells after 72 hrs by MTT assay; format: functional, cell-based; conditions: A549, 72 h; procedure, shortened: as §1
Bel-7402 = assay: Cytotoxicity against human Bel7402 cells after 72 hrs by MTT assay; format: functional, cell-based; conditions: Bel-7402, 72 h; procedure, shortened: as §1
HepG2 = assay: Cytotoxicity against human HepG2 cells after 72 hrs by MTT assay; format: functional, cell-based; conditions: HepG2, 72 h; procedure, shortened: as §1
SGC-7901 = assay: Cytotoxicity against human SGC7901 cells after 72 hrs by MTT assay; format: functional, cell-based; conditions: SGC-7901, 72 h; procedure, shortened: as §1
Mus musculus [1] = assay: Acute toxicity against mouse at 2000 mg/kg, po administered as single dose; format: organism-based; design: dose 2000 mg/kg, route oral; conditions: in vivo
Procedure, shortened: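 Mice received one oral dose, and the read-out was any sign of toxicity. The highest dose given without signs was recorded as the tolerated single oral dose.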

Mus musculus [2] = assay: Toxicity against mouse at 1460 mg/kg, po administered as single dose; format: organism-based; design: dose 1460 mg/kg, route oral; conditions: in vivo
Procedure, shortened: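 Acute toxicity was tested in mice by a single oral dose, with doses up to 2000 mg/kg. Animals were watched for any sign of toxicity.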

Row | SMILES | IC50 (LoVo) | IC50 (HT-29) | IC50 (MDA-MB-231) | IC50 (OS-RC-2) | IC50 (NCI-H460) | IC50 (A549) | IC50 (Bel-7402) | IC50 (HepG2) | IC50 (SGC-7901) | Activity (Mus musculus [1]) | Activity (Mus musculus [2])
1 | COc1cccc2c1cnn2-c1ccc(NC(=O)Nc2ccc(Cl)c(C(F)(F)F)c2)cc1 | > 32 µM | > 32 µM | 1.2 µM | 28.8 µM | 2.2 µM | 3.7 µM | 2.9 µM | 4 µM | 29.8 µM |  | 
2 | O=C(Nc1ccc(-n2ncc3c(F)cccc32)cc1)Nc1ccc(Cl)c(C(F)(F)F)c1 | 9.8 µM | 8.2 µM | 3.1 µM | 32 µM | 3.4 µM | 3.8 µM | 16 µM | 29.5 µM | 32 µM |  | 
3 | O=C(Nc1ccc(-n2ncc3c(C(F)(F)F)cccc32)cc1)Nc1ccc(C(F)(F)F)cc1 | 2.2 µM | 3.3 µM | 2 µM | 4 µM | 0.8 µM | 0.8 µM | 1 µM | 1 µM | 4 µM | Non-toxic | 
4 | O=C(Nc1ccc(-n2ncc3ccccc32)cc1)Nc1ccc(Cl)c(C(F)(F)F)c1 | 8.7 µM | 18.2 µM | 5 µM | 32 µM | 5.5 µM | 9.9 µM | 10.6 µM | 8 µM | > 32 µM |  | 
5 | CNc1cccc2c1cnn2-c1ccc(NC(=O)Nc2ccc(Cl)c(C(F)(F)F)c2)cc1 | 6.3 µM | 5.9 µM | 3.6 µM | 10.6 µM | 2.6 µM | 4.9 µM | 5 µM | 3 µM | 6.9 µM |  | 
6 | O=C(Nc1ccc(-n2ncc3c(Cl)cccc32)cc1)Nc1ccc(Cl)c(C(F)(F)F)c1 | 3.6 µM | 4.6 µM | 1.6 µM | 3.1 µM | 1.3 µM | 3.1 µM | 2 µM | 1.9 µM | 4.6 µM | Non-toxic | 
7 | O=C(Nc1ccc(-n2ncc3c(Cl)cccc32)cc1)Nc1ccc(C(F)(F)F)cc1 | 5.1 µM | 1 µM | 2.7 µM | 4.6 µM | 6.8 µM | 6 µM | 8 µM | 6.7 µM | 6 µM |  | 
8 | Cc1cccc2c1cnn2-c1ccc(NC(=O)Nc2ccc(Cl)c(C(F)(F)F)c2)cc1 | 3.9 µM | 32 µM | 2.3 µM | 32 µM | 2.5 µM | 5.5 µM | 6.7 µM | 4 µM | 14.2 µM |  | 
9 | CNC(=O)c1cc(Oc2ccc(NC(=O)Nc3ccc(Cl)c(C(F)(F)F)c3)cc2)ccn1 [SORAFENIB] | 3.3 µM | 4 µM | 2 µM | 16 µM | 3.9 µM | 4 µM | 5.8 µM | 4 µM | 6.9 µM |  | Non-toxic
10 | O=C(Nc1ccc(-n2ncc3c(C(F)(F)F)cccc32)cc1)Nc1ccc(Cl)c(C(F)(F)F)c1 | 3 µM | 2.9 µM | 2 µM | > 32 µM | 1.6 µM | 3 µM | 16 µM | 8 µM | > 32 µM | Non-toxic | 
11 | O=C(Nc1ccc(-n2ncc3cccnc32)cc1)Nc1ccc(Cl)c(C(F)(F)F)c1 | 32 µM | > 32 µM | > 32 µM | > 32 µM | 16.6 µM | > 32 µM | 20.9 µM | > 32 µM | > 32 µM |  | 
12 | O=C(Nc1ccc(-n2ncc3c(Br)cccc32)cc1)Nc1ccc(Cl)c(C(F)(F)F)c1 | 1.7 µM | 4 µM | 7.7 µM | 9.9 µM | 1.3 µM | 2.3 µM | 1.3 µM | 2.5 µM | 16.6 µM |  | 
13 | O=C(Nc1ccc(-n2ncc3ccncc32)cc1)Nc1ccc(Cl)c(C(F)(F)F)c1 | 7.1 µM | 29.5 µM | > 32 µM | > 32 µM | 4.8 µM | 10.6 µM | 4 µM | 16 µM | > 32 µM |  | 
14 | O=C(Nc1ccc(-n2ncc3cnccc32)cc1)Nc1ccc(Cl)c(C(F)(F)F)c1 | 8 µM | 10.5 µM | 16 µM | > 32 µM | 1.4 µM | 3.4 µM | 2.7 µM | 4 µM | 22.6 µM |  | 
